Experiment [1] addresses Glutamate receptor ionotropic, kainate 1 (Rattus norvegicus, UniProt P22756). The experiment is described as follows: Concentration which causes 50% reduction in receptor binding affinity against Ionotropic glutamate receptor ionotropic kainate using [3H]-kainic acid.
The target in experiment [2] is T1, Glutamate receptor ionotropic, AMPA (Rattus norvegicus, UniProt P19490+P19491+P19492+P19493). As to the kind of experiment: Concentration which causes 50% reduction in receptor binding affinity against Ionotropic glutamate receptor AMPA using [3H]AMPA. Type of experiment: protein-complex assay.
Experiment [3] concerns the target Metabotropic glutamate receptor 5 (Rattus norvegicus, UniProt P31424). The experiment is described as follows: The compound was tested for the receptor binding affinity at Metabotropic glutamate receptor 5 using established second messenger assay systems. An outline of the steps: (§1)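 Receptors were expressed in CHO cells: mGluR1α, mGluR2, mGluR4a and mGluR5a. Functional read-outs were PI hydrolysis (1.8 × 10^6 cells seeded 2 days before) or cyclic AMP formation (1.0 × 10^6 cells seeded 2 days before). Agonist and antagonist activity was tested at 1 mM unless stated otherwise. Ki was derived from IC50 via the Cheng–Prusoff equation.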

Experiment [4] concerns the target Metabotropic glutamate receptor 2 (Rattus norvegicus, UniProt P31421). As to the kind of experiment: The compound was tested for the receptor binding affinity at Metabotropic glutamate receptor 2 using established second messenger assay systems. The essentials:
as §1

The target of experiment [5] is Metabotropic glutamate receptor 4 (Rattus norvegicus, UniProt P31423). As to the kind of experiment: The compound was tested for the receptor binding affinity at Metabotropic glutamate receptor 4 using established second messenger assay systems. The essentials: as §1
Experiment [6] has as its target Metabotropic glutamate receptor 1 (Rattus norvegicus, UniProt P23385). As to the kind of experiment: The compound was tested for the receptor binding affinity at Metabotropic glutamate receptor 1 using established second messenger assay systems. An outline of the steps: as §1
The next experiment addresses Glutamate NMDA receptor. The experiment is described as follows: Concentration which causes 50% reduction in receptor binding affinity against N-methyl-D-aspartate glutamate receptor (NMDA) using [3H]CPP. It is filed as protein-complex assay.
Experiment [7] is filed under the species Rattus norvegicus. The experiment is described as follows: Electropharmacology measured as antagonist effects in the rat cortical wedge model. It is filed as functional.
The species named for experiment [8] is Rattus norvegicus. The experiment is described as follows: Electropharmacology measured as agonist effects in the rat cortical wedge model. Type of experiment: functional.
Experiment [9] deals with T1, Glutamate receptor ionotropic, AMPA. The experiment is described as follows: Concentration which causes 50% reduction in receptor binding affinity against Ionotropic glutamate receptor AMPA using [3H]AMPA.

Chain of Metabotropic glutamate receptor 1 (P23385 whole entry): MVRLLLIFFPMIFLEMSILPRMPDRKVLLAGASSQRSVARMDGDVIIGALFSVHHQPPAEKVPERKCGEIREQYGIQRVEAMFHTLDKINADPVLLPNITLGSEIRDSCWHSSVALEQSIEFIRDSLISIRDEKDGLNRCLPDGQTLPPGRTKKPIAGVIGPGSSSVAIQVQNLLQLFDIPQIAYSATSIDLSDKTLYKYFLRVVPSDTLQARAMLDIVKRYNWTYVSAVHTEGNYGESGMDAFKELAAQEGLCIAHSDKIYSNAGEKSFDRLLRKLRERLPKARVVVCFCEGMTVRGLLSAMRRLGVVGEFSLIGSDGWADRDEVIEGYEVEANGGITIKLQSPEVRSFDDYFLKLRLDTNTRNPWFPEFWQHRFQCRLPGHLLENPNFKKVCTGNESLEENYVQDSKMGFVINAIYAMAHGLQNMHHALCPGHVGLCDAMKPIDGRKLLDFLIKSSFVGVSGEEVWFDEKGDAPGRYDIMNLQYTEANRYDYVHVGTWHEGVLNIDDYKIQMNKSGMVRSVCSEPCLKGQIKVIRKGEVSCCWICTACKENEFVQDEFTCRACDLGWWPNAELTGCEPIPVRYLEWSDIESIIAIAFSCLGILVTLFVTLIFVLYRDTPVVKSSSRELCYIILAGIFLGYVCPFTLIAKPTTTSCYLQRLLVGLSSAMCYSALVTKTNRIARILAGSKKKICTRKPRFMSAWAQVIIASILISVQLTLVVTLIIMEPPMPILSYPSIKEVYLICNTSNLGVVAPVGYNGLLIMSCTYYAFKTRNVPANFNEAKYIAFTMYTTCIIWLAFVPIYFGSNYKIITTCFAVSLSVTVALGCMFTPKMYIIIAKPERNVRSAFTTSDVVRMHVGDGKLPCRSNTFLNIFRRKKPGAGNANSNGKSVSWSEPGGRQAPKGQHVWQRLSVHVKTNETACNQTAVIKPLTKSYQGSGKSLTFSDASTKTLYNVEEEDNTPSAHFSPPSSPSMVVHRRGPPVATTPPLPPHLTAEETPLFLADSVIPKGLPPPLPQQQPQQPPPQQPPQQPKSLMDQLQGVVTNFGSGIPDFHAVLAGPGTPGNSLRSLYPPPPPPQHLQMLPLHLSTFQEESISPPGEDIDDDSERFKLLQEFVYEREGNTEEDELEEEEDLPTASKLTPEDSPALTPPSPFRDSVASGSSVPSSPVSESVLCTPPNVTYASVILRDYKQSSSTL
Chain of Metabotropic glutamate receptor 5 (P31424 whole entry): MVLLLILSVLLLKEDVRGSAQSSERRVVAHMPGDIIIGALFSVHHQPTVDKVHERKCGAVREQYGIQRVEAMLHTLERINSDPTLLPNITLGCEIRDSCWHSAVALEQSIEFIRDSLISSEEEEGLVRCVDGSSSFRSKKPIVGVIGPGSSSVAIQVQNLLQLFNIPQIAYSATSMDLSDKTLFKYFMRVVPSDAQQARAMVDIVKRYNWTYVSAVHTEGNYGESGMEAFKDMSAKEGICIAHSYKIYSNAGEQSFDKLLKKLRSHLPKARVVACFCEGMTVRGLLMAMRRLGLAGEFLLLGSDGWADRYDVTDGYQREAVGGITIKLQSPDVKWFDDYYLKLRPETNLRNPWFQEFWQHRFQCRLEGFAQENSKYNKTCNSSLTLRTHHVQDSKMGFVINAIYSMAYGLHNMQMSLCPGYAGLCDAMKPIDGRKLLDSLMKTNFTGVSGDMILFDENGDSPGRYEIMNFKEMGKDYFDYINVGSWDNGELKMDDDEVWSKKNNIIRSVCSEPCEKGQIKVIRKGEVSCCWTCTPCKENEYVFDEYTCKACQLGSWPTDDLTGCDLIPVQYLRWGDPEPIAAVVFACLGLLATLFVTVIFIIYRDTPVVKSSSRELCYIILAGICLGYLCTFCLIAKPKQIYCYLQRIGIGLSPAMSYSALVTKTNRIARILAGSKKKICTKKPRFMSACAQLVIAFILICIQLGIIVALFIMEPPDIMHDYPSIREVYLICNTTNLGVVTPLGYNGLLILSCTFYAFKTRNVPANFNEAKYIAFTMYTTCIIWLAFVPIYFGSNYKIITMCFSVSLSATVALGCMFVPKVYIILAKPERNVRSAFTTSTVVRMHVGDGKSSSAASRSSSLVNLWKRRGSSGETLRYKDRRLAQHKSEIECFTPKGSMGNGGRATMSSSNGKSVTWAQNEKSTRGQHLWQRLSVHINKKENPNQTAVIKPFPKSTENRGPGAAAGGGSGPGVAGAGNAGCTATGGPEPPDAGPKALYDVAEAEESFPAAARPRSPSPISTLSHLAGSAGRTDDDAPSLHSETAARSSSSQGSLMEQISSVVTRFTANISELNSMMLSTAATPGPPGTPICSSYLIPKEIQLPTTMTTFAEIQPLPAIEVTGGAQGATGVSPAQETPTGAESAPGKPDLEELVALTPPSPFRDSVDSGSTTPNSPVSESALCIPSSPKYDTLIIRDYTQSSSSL
Chain of Metabotropic glutamate receptor 2 (P31421 whole entry): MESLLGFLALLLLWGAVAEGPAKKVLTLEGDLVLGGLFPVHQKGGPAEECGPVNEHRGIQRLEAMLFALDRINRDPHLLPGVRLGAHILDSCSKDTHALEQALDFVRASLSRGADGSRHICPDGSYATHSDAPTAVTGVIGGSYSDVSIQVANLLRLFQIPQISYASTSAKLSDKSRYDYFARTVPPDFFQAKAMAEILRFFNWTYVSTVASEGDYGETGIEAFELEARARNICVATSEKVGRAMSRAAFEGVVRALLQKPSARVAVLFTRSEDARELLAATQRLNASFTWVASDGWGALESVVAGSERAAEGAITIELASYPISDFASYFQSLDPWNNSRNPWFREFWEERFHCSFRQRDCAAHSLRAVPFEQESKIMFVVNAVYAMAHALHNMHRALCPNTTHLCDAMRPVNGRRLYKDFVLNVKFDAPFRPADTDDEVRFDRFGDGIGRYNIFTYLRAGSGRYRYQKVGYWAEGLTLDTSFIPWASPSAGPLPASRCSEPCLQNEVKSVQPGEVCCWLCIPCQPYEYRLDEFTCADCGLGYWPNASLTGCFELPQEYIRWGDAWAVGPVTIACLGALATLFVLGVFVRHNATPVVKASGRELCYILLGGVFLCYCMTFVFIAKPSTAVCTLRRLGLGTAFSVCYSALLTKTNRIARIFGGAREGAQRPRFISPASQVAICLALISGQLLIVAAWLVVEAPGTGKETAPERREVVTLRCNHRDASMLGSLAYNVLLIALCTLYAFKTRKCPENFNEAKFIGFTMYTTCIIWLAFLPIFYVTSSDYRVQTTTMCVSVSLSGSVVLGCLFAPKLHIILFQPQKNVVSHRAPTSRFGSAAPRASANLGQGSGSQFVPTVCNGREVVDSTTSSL
Chain of Metabotropic glutamate receptor 4 (P31423 whole entry): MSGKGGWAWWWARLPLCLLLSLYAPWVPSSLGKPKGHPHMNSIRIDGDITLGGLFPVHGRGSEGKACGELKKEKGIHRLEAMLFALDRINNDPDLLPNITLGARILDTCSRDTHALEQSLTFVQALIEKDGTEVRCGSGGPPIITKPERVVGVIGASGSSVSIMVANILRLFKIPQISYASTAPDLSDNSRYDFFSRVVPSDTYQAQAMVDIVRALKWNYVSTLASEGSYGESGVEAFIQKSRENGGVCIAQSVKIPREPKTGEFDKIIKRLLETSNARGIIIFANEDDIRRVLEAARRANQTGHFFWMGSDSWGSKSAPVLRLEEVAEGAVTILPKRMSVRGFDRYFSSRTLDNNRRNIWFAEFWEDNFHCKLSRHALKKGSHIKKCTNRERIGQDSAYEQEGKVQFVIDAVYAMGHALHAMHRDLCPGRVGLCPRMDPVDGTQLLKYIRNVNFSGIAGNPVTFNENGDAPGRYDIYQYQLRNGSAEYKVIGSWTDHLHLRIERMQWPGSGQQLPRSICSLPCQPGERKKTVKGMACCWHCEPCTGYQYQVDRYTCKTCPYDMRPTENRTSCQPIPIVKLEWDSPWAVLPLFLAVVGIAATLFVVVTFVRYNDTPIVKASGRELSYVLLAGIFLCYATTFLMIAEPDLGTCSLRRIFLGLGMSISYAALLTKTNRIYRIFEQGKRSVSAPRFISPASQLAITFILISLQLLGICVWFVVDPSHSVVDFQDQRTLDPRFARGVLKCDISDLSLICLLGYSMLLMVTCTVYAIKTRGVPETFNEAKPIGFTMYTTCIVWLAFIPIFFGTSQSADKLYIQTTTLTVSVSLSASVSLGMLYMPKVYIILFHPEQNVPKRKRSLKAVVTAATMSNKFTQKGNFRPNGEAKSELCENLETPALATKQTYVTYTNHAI

For `N[C@@H](Cc1onc(O)c1-c1ccc2ccccc2c1)C(=O)O`, the IC50 in [1] was over 100 µM; in experiment [2], over 100 µM; on Glutamate NMDA receptor, 14 µM; in the experiment filed under Rattus norvegicus [7], 715 µM. Further, the Ki in experiment [3] was 53 µM; in experiment [4] it was over 1000 µM; in experiment [5] it was over 1000 µM; in [6] it was 249 µM.
For `N[C@@H](Cc1cc(=O)[nH]o1)C(=O)O`, the IC50 (in experiment [1]; on Glutamate NMDA receptor) was over 100 µM throughout. Further, the Ki in experiment [3] is 490 µM; in experiment [4], over 1000 µM; in experiment [5], over 1000 µM; in experiment [6], 250 µM.
Turning to `N[C@@H](Cc1onc(O)c1-c1cccc(O)c1)C(=O)O`, the IC50 in [1] was over 100 µM; in experiment [2] it was 62 µM; on Glutamate NMDA receptor it was 42 µM. Moreover, the Ki was over 1000 µM in experiment [4], over 1000 µM in experiment [5] and 226 µM in [6]. Besides, in the experiment filed under Rattus norvegicus [8], the EC50 stood at 990 µM.
On to `N[C@@H](Cc1onc(O)c1-c1ccccc1)C(=O)O`, for which the IC50 (in experiment [1]; in experiment [2]; on Glutamate NMDA receptor) was over 100 µM each time. The Ki is over 1000 µM in experiment [4], over 1000 µM in experiment [5] and 160 µM in experiment [6]. The compound further showed an EC50 in the experiment listed under Rattus norvegicus [8] of 590 µM.
On to `N[C@@H](Cc1onc(O)c1-c1ccc(O)cc1)C(=O)O`, for which the IC50 is over 100 µM in experiment [1], over 100 µM in experiment [2], 20 µM on Glutamate NMDA receptor and about 1000 µM in the experiment filed under Rattus norvegicus [7]. The Ki in experiment [3] was 65 µM; in experiment [4], over 1000 µM; in experiment [5] it was over 1000 µM; in experiment [6] it was 71 µM.
Take `N[C@@H](Cc1o[nH]c(=O)c1-c1cccc2ccccc12)C(=O)O`: the IC50 in experiment [1] is over 100 µM; on Glutamate NMDA receptor it was over 100 µM; in the experiment listed under Rattus norvegicus [7], about 1000 µM; in experiment [9], over 100 µM. For the same compound, the Ki is 62 µM in experiment [3], over 1000 µM in experiment [4], over 1000 µM in experiment [5] and 119 µM in experiment [6].
Take `N[C@@H](Cc1o[nH]c(=O)c1CCc1ccccc1)C(=O)O`: the IC50 in experiment [1] is over 100 µM; in experiment [2], over 100 µM; on Glutamate NMDA receptor, over 100 µM; in the experiment filed under Rattus norvegicus [7], over 1000 µM. Further, the Ki in experiment [3] was 70 µM; in [4], over 1000 µM; in experiment [5], over 1000 µM; in [6] it was 92 µM.
As for `N[C@@H](Cc1o[nH]c(=O)c1-c1ccccn1)C(=O)O`, the values for the IC50 (in experiment [1]; in experiment [2]; on Glutamate NMDA receptor) were over 100 µM, 1.3 µM and over 100 µM, respectively. In addition, the Ki in experiment [3] is 224 µM; in experiment [4], over 1000 µM; in [5], over 1000 µM; in experiment [6], 396 µM. In addition, the EC50 in the experiment listed under Rattus norvegicus [8] was 23 µM.
In the case of `N[C@@H](Cc1onc(O)c1-c1ccccc1O)C(=O)O`, the IC50 (in experiment [1]; in experiment [2]; on Glutamate NMDA receptor) was over 100 µM in each case. Further, the Ki in experiment [3] was 45 µM; in [4], over 1000 µM; in experiment [5] it was over 1000 µM; in [6], 125 µM. Also, the EC50 in the experiment listed under Rattus norvegicus [8] is over 1000 µM.

Broadly, the IC50 is the midpoint of a concentration-inhibition curve. For orientation: Ki means the dissociation constant of the complex between target and ligand, obtained from inhibition or displacement. Lower therefore signals a stronger hold on the target. One may read the EC50 as the concentration that produces a half-maximal response.

Source of the values: ChEMBL document CHEMBL1135727, “Selective antagonists at group I metabotropic glutamate receptors: synthesis and molecular pharmacology of 4-aryl-3-isoxazolol amino acids” (J Med Chem, 2002).
